Bioassay records from PubChem BioAssay.
Only some compounds are listed: those with a hit (about 2.3% of all), similar ones and a draw of the others.
ADAM10 inh = ADAM10 inhibition, QFRET primary screen; O14672; recombinant ADAM10, EDANS/DABCYL FRET peptide cleavage, 3 h; inhibition, % at 7 µM; actives 0.62% (n = 370,000); AID 720582;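 active = inhibition above a per-campaign cutoff equal to the mean of compounds falling between control-based bounds plus 3 SD, cut at about 20% in these data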;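 note: 0% = DMSO wells while the 100% control is not disclosed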
PLCb3 inh = inhibitors of human phospholipase C beta3. AID 720704. Purified PLC-beta3, fluorogenic substrate, fluorescence. actives 0.18% (n = 370,000). inhibition, % at 12.2 µM; in the data active = inhibition above about 11%;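 note: 0% = median of compound wells on plate and 100% = full blocker control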
Tb MetRS inh = blocks T. brucei methionyl-tRNA synthetase activity. purified T. brucei MetRS, ATP depletion, Kinase-Glo luminescence. inhibition, % at 11.9 µM. actives 0.4% (n = 360,000). AID 624268;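 active = inhibition above a per-plate cutoff of the control wells' mean inhibition plus 3 SD, cut at about 5.5% in these data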;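 note: 0% = DMSO wells median and 100% = median of wells with control inhibitor compound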
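Dosing: 11.9 µM single point; system: parasite MetRS enzyme; technique: luminescence of leftover ATP; times: 15 min enzyme-compound preincubation, 2 h reaction, 10 min detection, 25 °C; replicates: each compound tested once; read-out basis: percent inhibition relative to median high and low control wells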
PLC-gamma1 inh = blocks human PLC-gamma1 enzyme activity. purified PLC-gamma1, fluorogenic substrate, fluorescence. P19174. actives 0.84% (n = 370,000). inhibition, % at 12.2 µM; in the data active = inhibition above about 9.5%
Target sequence (P19174 whole entry, looked up): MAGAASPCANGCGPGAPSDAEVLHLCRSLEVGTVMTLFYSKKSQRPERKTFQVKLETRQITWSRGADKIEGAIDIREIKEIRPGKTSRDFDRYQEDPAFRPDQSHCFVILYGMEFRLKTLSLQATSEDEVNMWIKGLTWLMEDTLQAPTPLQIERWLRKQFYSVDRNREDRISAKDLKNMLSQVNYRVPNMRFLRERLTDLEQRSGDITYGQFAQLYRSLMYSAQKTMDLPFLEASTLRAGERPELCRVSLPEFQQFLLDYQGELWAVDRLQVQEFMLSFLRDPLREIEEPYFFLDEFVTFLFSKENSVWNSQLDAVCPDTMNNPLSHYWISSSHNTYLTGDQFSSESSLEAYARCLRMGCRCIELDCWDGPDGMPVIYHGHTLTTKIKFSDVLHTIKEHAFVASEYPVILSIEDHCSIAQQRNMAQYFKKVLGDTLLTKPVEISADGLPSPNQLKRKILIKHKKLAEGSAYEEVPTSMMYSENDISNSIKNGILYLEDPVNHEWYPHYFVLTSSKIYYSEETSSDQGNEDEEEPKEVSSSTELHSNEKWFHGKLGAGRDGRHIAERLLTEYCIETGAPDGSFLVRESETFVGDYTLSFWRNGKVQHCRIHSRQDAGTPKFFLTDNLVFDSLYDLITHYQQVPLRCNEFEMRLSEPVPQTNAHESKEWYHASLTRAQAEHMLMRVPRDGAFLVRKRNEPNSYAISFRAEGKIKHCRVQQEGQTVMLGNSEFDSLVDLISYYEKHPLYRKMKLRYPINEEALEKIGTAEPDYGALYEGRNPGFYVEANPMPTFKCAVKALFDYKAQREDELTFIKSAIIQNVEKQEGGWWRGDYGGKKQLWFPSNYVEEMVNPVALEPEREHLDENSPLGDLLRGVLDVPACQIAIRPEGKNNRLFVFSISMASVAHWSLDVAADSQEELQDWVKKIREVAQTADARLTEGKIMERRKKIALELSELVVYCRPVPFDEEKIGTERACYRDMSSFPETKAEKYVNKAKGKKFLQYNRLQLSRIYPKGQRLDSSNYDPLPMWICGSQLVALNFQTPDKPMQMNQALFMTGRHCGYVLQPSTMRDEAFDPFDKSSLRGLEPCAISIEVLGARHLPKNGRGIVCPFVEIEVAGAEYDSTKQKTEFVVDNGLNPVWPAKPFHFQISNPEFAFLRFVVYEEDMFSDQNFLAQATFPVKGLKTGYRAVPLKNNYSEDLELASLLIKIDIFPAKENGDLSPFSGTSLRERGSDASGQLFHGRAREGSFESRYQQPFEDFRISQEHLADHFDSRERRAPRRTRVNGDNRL
ADAM17 inh = inhibits human ADAM17 | inhibition, % at 6.95 µM | actives 0.83% (n = 370,000) | P78536 | recombinant ADAM17, EDANS/DABCYL FRET peptide cleavage | AID 720648;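 active = inhibition above the mean of compounds lying between control limits plus 3 SD, set per campaign, cut at about 8.5% in these data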;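 note: 0% = DMSO-only wells as the low control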
ADAM10 ctr = inhibits human ADAM10 in ADAM17 exosite counter-screen. inhibition, % at 6.95 µM. AID 743256. recombinant ADAM10, EDANS/DABCYL FRET peptide cleavage, 3 h. actives 47% (n = 2,900). shares compounds with ADAM17 inh;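 active = mean inhibition over the triplicate runs exceeds the activity threshold set in the earlier primary screen, cut at about 20% in these data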;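 note: 0% = DMSO wells and 100% = marimastat wells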
ADAM17 confirm = human ADAM17 inhibition, confirmation | shares compounds with ADAM17 inh | inhibition, % at 6.95 µM | recombinant ADAM17, EDANS/DABCYL QFRET peptide cleavage | actives 65% (n = 2,900);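 active = mean inhibition across replicates above the hit cutoff set in the primary screen, cut at about 8.5% in these data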;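 note: 0% = DMSO wells and 100% = marimastat wells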
* marks the source's active call; other numbers are inactive results; i = inactive; / = no result shown.

SMILES	ADAM10 inh	PLCb3 inh	Tb MetRS inh	PLC-gamma1 inh	ADAM17 inh	ADAM10 ctr	ADAM17 confirm
Cc1ccc(S(=O)(=O)N2CCC(C(=O)N3CCc4ccccc43)CC2)cc1C	4	-6	0	-2	-1	/	/
Cc1ccc([C@@H]2CC(=O)[C@@H]3CN(S(=O)(=O)c4ccc(C)cc4)[C@H](c4ccccc4)C[C@@H]3N2S(=O)(=O)c2ccc(Cl)cc2)cc1	0	1	-1	-2	2	/	/
COc1ccc(C2=Nn3c(nnc3-c3ccccc3F)SC2)cc1OC1CCCC1	27*	5	0	5	11*	24*	17*
FC(F)(F)c1cc(CNC2CCC23CCC(c2ccccc2)CC3)ccc1Cl (configuration not stated)	-7	-2	/	-2	-6	/	/
Cc1cc(C)cc(NC(=O)c2ccc(Cn3nc(C)c(Cl)c3C)o2)c1	7	1	0	-2	9.8*	21*	9.5*
COc1ccc(CNS(=O)(=O)/C=C/c2ccc(OC)cc2CNC(=O)OC(C)(C)C)cc1	11	4	/	0	9.4*	23*	9.7*
Cc1cc(C)c(S(=O)(=O)Nc2ccc3c(c2)CCC3)c(C)c1	18	4	0	13*	13*	26*	12*
CCOc1ccccc1N(CC(=O)Nc1cccc2ccccc12)S(C)(=O)=O	1	-6	2	-1	0	/	/
Cc1ccc(C)c(C(=O)OCC(=O)Nc2cccc(S(=O)(=O)N3CCCCC3)c2)c1	8	-5	0	3	12*	32*	19*
Cc1ccccc1C(=O)c1c[nH]c(C(=O)NCC2CCCO2)c1 (configuration not stated)	9	9	0	2	9.2*	-10	1
CCC(=O)Nc1c2c(nn1-c1ccc(OC)cc1)CS(=O)C2 (configuration not stated)	-14	5	0	0	-3	/	/
O=C(NC(NC(=S)Nc1c(Cl)cccc1Cl)C(Cl)(Cl)Cl)OCc1ccccc1 (configuration not stated)	14	-2	-1	0	12*	33*	16*
COc1ccc(CCNC(=O)CCS(=O)(=O)c2ccc3c(c2)oc(=O)n3C)cc1OC	2	-3	0	0	2	/	/
Cc1nnc(SCC(=O)NCCC2=CCCCC2)[nH]c1=O	-3	-3	0	-1	-3	/	/
O=c1ccc(C(F)(F)F)cn1Cc1cc(=O)n2ccsc2n1	-5	-7	-1	-1	-4	/	/
Cc1cccc(C(=O)Nc2cccc(OC(=O)c3cccc(C)c3)c2)c1	11	-1	0	-1	10*	30*	17*
C[C@@H]1C[C@H](O)CCCCCC(=O)Cc2cc(O)cc(O)c2C(=O)O1	-7	2	/	1	-1	/	/
C[C@@H](NC(=O)c1[nH]cnc1C(=O)Nc1ccon1)c1ccccc1	4	0	0	-1	-1	/	/
O=C(CCN1C(=O)c2ccccc2C1=O)Nc1sc2c(c1C(=O)NCC1CCCO1)CCC2 (configuration not stated)	6	1	-1	-1	1	/	/
O=C(COC(=O)[C@H](Cc1c[nH]c2ccccc12)NC(=O)c1ccc(Cl)cc1)Nc1ccc2c(c1)OCO2	15	-5	1	1	13*	36*	20*
C/C(=N\NC(=S)NCCc1ccccc1)c1ccc(Cl)cc1	19	1	0	-3	9.6*	9	7
Cc1ccc(C)c(NC(=O)c2cccc(Oc3ccc([N+](=O)[O-])cc3Cl)c2)c1	19	1	0	1	9.0*	29*	16*
Cc1ccc(S(=O)(=O)N2CCOC2CNC(=O)C(=O)NCCCc2ccccc2)cc1 (configuration not stated)	-1	-2	-1	1	9.3*	22*	21*
Cc1ccc(C(=O)NC(=S)/C=C2\N(C)c3ccccc3C2(C)C)cc1	16	-42	-1	-32	18*	26*	13*
COc1cc(C)c(C(=O)Oc2cc(C)c(C(=O)O)c(O)c2)c(O)c1	-8	-2	-1	-1	-1	/	/
SMILES	ADAM10 inh	PLCb3 inh	Tb MetRS inh	PLC-gamma1 inh	ADAM17 inh	ADAM10 ctr	ADAM17 confirm
O=C(Nc1nn(Cc2ccc(Cl)cc2)cc1Br)c1ccc(COc2ccccc2Cl)o1	17	-1	-1	-3	10*	33*	18*
CC1C(=O)N(Cc2cn(CCC3OCCO3)nn2)CCS(=O)(=O)N1Cc1ccc(-c2ccc(Cl)cc2)cc1 (configuration not stated)	15	4	1	0	8.6*	13	5
O=C(O)CSC1CC(=O)N(c2ccc(Cl)cc2)C1=O (configuration not stated)	-4	-2	-2	-2	-2	/	/
CSc1ncccc1C(=O)OCC(=O)Nc1ccc(S(=O)(=O)N2CCCC2)cc1	9	-1	-1	1	9.5*	1	6
CC(=O)C[C@H](O)CC(=O)[C@@H]1OC(=O)CCCCC/C=C/Cc2ccccc21	13	4	0	5	8.8*	1	-1
COCCN(C(=O)COC(=O)C12CC3CC(CC(C3)C1)C2)c1c(N)n(Cc2ccccc2)c(=O)[nH]c1=O	-2	-4	0	2	-11	/	/
CCCCCCN1CCN(C2CN(Cc3cn(Cc4ccc(Cl)cc4)nn3)S(=O)(=O)C2)CC1 (configuration not stated)	4	7	0	6	8.9*	-3	0
COC(=O)CN1C(=O)C2(C(C#N)=C(N)Oc3c2c(C)nn3-c2ccccc2)c2ccccc21 (configuration not stated)	4	1	0	4	13*	-2	2
Cc1noc(NS(=O)(=O)c2ccc(NC(=O)c3cc(F)c(F)c(F)c3F)cc2)c1C	-7	-2	0	-6	-1	/	/
COC(=O)[C@]12C[C@H](CC(=O)NCc3cccc(C(F)(F)F)c3)C(=O)N(Cc3ccc4c(c3)OCO4)C1=C[C@H](C(C)(C)C)O[C@@H]2C	19	8	/	0	13*	54*	19*
Cc1ccc(NC(=S)NNc2ccc([N+](=O)[O-])cc2S(=O)(=O)Nc2ccccc2C(=O)O)cc1C	11	-6	0	-1	4	/	/
CC(C)c1ccc(/C=N/n2c(-c3ccccc3)n[nH]c2=S)cc1	19	-2	-1	7	10*	9	5
CCC(C)[C@H]1CNC(=S)N1CCc1cccc2ccccc12 (some centres not stated)	6	4	0	5	13*	5	3
